The text below walks through data of PMC5801548 (Bioconjugate chemistry, 2017).

Test [1] concerns A. baumannii ATCC 19606. The test is described as follows: Disk diffusion assay. It is filed as cell-based. Particulars: Ab ATCC 19606, 20 μg on blank disc (Ø = 0.6 cm), 24 h. In short, it runs like this:
(§1)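 The test compound (20 µg) was loaded onto a blank 0.6 cm disc and placed on an agar plate inoculated with the bacterium. The plate was incubated for 24 h, and the diameter of the bacteria-free zone around the disc was measured in cm. Saline was included as a control.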
In general terms: A growth-free zone around the sample is the usual read-out of agar diffusion tests.

Another test has as its system Ab ATCC 19606. Particulars: broth microdilution, mass basis; data with * ref [21]; cited from earlier work. For orientation: In broth dilution the organism is exposed to a series of concentrations in liquid medium.
A further test relates to P. aeruginosa ATCC 27853. Put plainly: Disk diffusion assay. It counts as cell-based. Particulars: Pa ATCC 27853, 20 μg on blank disc (Ø = 0.6 cm), 24 h. The method in brief: as §1
Test [2] has as its system A. baumannii ATCC 19606. Put plainly: Time-kill study. It is filed as cell-based. The settings on record: 4 × MIC (mass based; higher value where MIC is a range).

For the substance colistin, the “Diameter of Zone of Inhibition (ZOI)” value in the test with A. baumannii ATCC 19606 [1] and in the test on P. aeruginosa ATCC 27853 was 1.8 cm throughout. Besides, the “Minimum inhibitory concentration against Ab ATCC 19606 (MIC)” value in the test with Ab ATCC 19606 is given as 1* mg/L.
Regarding colistin methanesulfonate [CMS], the “Time to inhibit the growth of bacteria to levels approaching the detection limit” value with A. baumannii ATCC 19606 [2] is listed as “around 6 h”. Besides, the entries for the “Diameter of Zone of Inhibition (ZOI)” value in the test on A. baumannii ATCC 19606 [1] and in the test with P. aeruginosa ATCC 27853 were 1.8 cm and 1.7 cm, respectively. Further, the “Minimum inhibitory concentration against Ab ATCC 19606 (MIC)” value in the test on Ab ATCC 19606 is 16* mg/L.
